The source made the active and inactive calls. The calls are words filed in the database; no cut-off is given here.
Assays:
[1] = biological target: T1, von Hippel-Lindau disease tumor suppressor/Bromodomain-containing protein 9 (Homo sapiens) (UniProt Q9H8M2+P40337); assay: PROTAC activity at VHL/BRD9 in human Ri-1 cells assessed as remaining BRD9 protein level at 10 nM incubated for 2 hrs by Western blot analysis relative to control; assay type: cell-based
In short: (§1)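 Ri-1 cells exposed to compound for the stated time before harvest; BRD9, BRD7 and β-actin measured by Western blot, band intensities quantified and set against DMSO-treated control.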

[2] = biological target: T1, von Hippel-Lindau disease tumor suppressor/Bromodomain-containing protein 9 (Homo sapiens); assay: PROTAC activity at VHL/BRD9 in human Ri-1 cells assessed as remaining BRD9 protein level at 10 nM incubated for 8 hrs by Western blot analysis relative to control; assay type: cell-based; in short: as §1
[3] = biological target: T1, von Hippel-Lindau disease tumor suppressor/Bromodomain-containing protein 9 (Homo sapiens); assay: PROTAC activity at VHL/HiBiT-tagged BRD9 expressed in HEK293 assessed as BRD9 ubiquitination at 1 uM measured upto 60 mins by NanoBRET assay; assay type: cell-based
[4] = biological target: T1, von Hippel-Lindau disease tumor suppressor/Bromodomain-containing protein 9 (Homo sapiens); assay: PROTAC activity at VHL/BRD9 in human Ri-1 cells assessed as remaining BRD9 protein level at 0.1 nM incubated for 8 hrs by Western blot analysis relative to control; assay type: cell-based; in short: as §1
EOL1 = assay: Antiproliferative activity against human EOL1 cells assessed as inhibition of cell growth incubated for 7 days by CellTiterGlo assay; assay type: functional, cell-based; settings: EOL1, 168 h
[5] = Stability in human liver microsomes at 0.5 uM measured upto 30 mins in the presence of NADPH; assay type: ADME, Microsome; settings: 0.5 h
[6] = biological target: T2, von Hippel-Lindau disease tumor suppressor/Bromodomain-containing protein 7 (Homo sapiens) (UniProt Q9NPI1+P40337); assay: PROTAC activity at VHL/BRD7 in human Ri-1 cells assessed as remaining BRD7 protein level at 10 nM incubated for 30 mins by Western blot analysis relative to control; assay type: cell-based
[7] = biological target: T2, von Hippel-Lindau disease tumor suppressor/Bromodomain-containing protein 7 (Homo sapiens); assay: PROTAC activity at VHL/BRD7 in human Ri-1 cells assessed as remaining BRD7 protein level at 10 nM incubated for 24 hrs by Western blot analysis relative to control; assay type: cell-based
[8] = biological target: T1, von Hippel-Lindau disease tumor suppressor/Bromodomain-containing protein 9 (Homo sapiens); assay: PROTAC activity at VHL/BRD9 in human Ri-1 cells assessed as remaining BRD9 protein level at 10 nM incubated for 24 hrs by Western blot analysis relative to control; assay type: cell-based; in short: as §1
[9] = biological target: T1, von Hippel-Lindau disease tumor suppressor/Bromodomain-containing protein 9 (Homo sapiens); assay: PROTAC activity at VHL/BRD9 in human Ri-1 cells assessed as BRD9 protein degradation at 100 nM pre-incubated for 30 mins with VH298 followed by compound addition and measured after 4 hrs by Western blot analysis; assay type: cell-based
[10] = biological target: T2, von Hippel-Lindau disease tumor suppressor/Bromodomain-containing protein 7 (Homo sapiens); assay: PROTAC activity at VHL/BRD7 in human Ri-1 cells assessed as maximal degradation by Western blot analysis relative to control; assay type: cell-based
[11] = biological target: T2, von Hippel-Lindau disease tumor suppressor/Bromodomain-containing protein 7 (Homo sapiens); assay: PROTAC activity at VHL/BRD7 in human Ri-1 cells assessed as BRD7 protein degradation in the presence of MG132 by Western blot analysis; assay type: cell-based
[12] = biological target: T1, von Hippel-Lindau disease tumor suppressor/Bromodomain-containing protein 9 (Homo sapiens); assay: PROTAC activity at VHL/BRD9 in human Ri-1 cells assessed as remaining BRD9 protein level at 1 uM incubated for 8 hrs by Western blot analysis relative to control; assay type: cell-based; in short: as §1
[13] = biological target: T2, von Hippel-Lindau disease tumor suppressor/Bromodomain-containing protein 7 (Homo sapiens); assay: PROTAC activity at VHL/BRD7 in human Ri-1 cells assessed as remaining BRD7 protein level at 100 nM incubated for 30 mins by Western blot analysis relative to control; assay type: cell-based; in short: as §1
[14] = biological target: T2, von Hippel-Lindau disease tumor suppressor/Bromodomain-containing protein 7 (Homo sapiens); assay: PROTAC activity at VHL/BRD7 in human Ri-1 cells assessed as remaining BRD7 protein level at 10 nM incubated for 2 hrs by Western blot analysis relative to control; assay type: cell-based
[15] = biological target: T1, von Hippel-Lindau disease tumor suppressor/Bromodomain-containing protein 9 (Homo sapiens); assay: PROTAC activity at VHL/BRD9 in human Ri-1 cells assessed as remaining BRD9 protein level at 100 nM incubated for 8 hrs by Western blot analysis relative to control; assay type: cell-based; in short: as §1
[16] = biological target: T2, von Hippel-Lindau disease tumor suppressor/Bromodomain-containing protein 7 (Homo sapiens); assay: PROTAC activity at VHL/BRD7 in human Ri-1 cells assessed as remaining BRD7 protein level at 100 nM incubated for 2 hrs by Western blot analysis relative to control; assay type: cell-based; in short: as §1
A204 = assay: Antiproliferative activity against human A204 cells assessed as inhibition of cell growth incubated for 7 days by CellTiterGlo assay; assay type: functional, cell-based; settings: A204, 168 h
[17] = biological target: T1, von Hippel-Lindau disease tumor suppressor/Bromodomain-containing protein 9 (Homo sapiens); assay: PROTAC activity at VHL/BRD9 in human Ri-1 cells assessed as remaining BRD9 protein level at 1 uM incubated for 2 hrs by Western blot analysis relative to control; assay type: cell-based; in short: as §1
[18] = biological target: T2, von Hippel-Lindau disease tumor suppressor/Bromodomain-containing protein 7 (Homo sapiens); assay: PROTAC activity at VHL/BRD7 in human Ri-1 cells assessed as remaining BRD7 protein level at 10000 nM incubated for 2 hrs by Western blot analysis relative to control; assay type: cell-based; in short: as §1
[19] = biological target: T2, von Hippel-Lindau disease tumor suppressor/Bromodomain-containing protein 7 (Homo sapiens); assay: PROTAC activity at VHL/HiBiT-tagged BRD7 expressed in HEK293 assessed as BRD7 ubiquitination at 1 uM measured upto 60 mins by NanoBRET assay; assay type: cell-based
[20] = biological target: T1, von Hippel-Lindau disease tumor suppressor/Bromodomain-containing protein 9 (Homo sapiens); assay: PROTAC activity at VHL/BRD9 in human Ri-1 cells assessed as remaining BRD9 protein level at 100 nM incubated for 24 hrs by Western blot analysis relative to control; assay type: cell-based; in short: as §1
[21] = biological target: T2, von Hippel-Lindau disease tumor suppressor/Bromodomain-containing protein 7 (Homo sapiens); assay: PROTAC activity at VHL/BRD7 in human Ri-1 cells assessed as remaining BRD7 protein level at 1 uM incubated for 2 hrs by Western blot analysis relative to control; assay type: cell-based
[22] = biological target: T2, von Hippel-Lindau disease tumor suppressor/Bromodomain-containing protein 7 (Homo sapiens); assay: PROTAC activity at VHL/BRD7 in human Ri-1 cells assessed as remaining BRD7 protein level at 0.1 nM incubated for 8 hrs by Western blot analysis relative to control; assay type: cell-based
[23] = biological target: T1, von Hippel-Lindau disease tumor suppressor/Bromodomain-containing protein 9 (Homo sapiens); assay: PROTAC activity at VHL/BRD9 in human Ri-1 cells assessed as remaining BRD9 protein level at 10 nM incubated for 48 hrs by Western blot analysis relative to control; assay type: cell-based; in short: as §1
[24] = biological target: T1, von Hippel-Lindau disease tumor suppressor/Bromodomain-containing protein 9 (Homo sapiens); assay: PROTAC activity at VHL/BRD9 in human Ri-1 cells assessed as BRD9 protein degradation at 100 nM incubated for 4 hrs by MS proteomics analysis; assay type: cell-based
In short: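 RI-1 cells treated in triplicate with compound (100 nM) or DMSO for 4 h; whole-cell proteome quantified by MS (6273 proteins), fold change versus control with t-test P-values.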

[25] = biological target: T2, von Hippel-Lindau disease tumor suppressor/Bromodomain-containing protein 7 (Homo sapiens); assay: PROTAC activity at VHL/BRD7 in human Ri-1 cells assessed as BRD7 protein degradation at 100 nM incubated for 4 hrs by MS proteomics analysis; assay type: cell-based
[26] = Kinetic aqueous solubility of the compound by laser nephelometry; assay type: physicochemical; settings: read-out: Kinetic_solubility
In short: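 Laser nephelometry. DMSO stocks serially diluted from 10 mM to 0.5 mM, then mixed into water to give final 250–12 µM with 2.5% final DMSO. Triplicate aliquots read immediately.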

[27] = biological target: T2, von Hippel-Lindau disease tumor suppressor/Bromodomain-containing protein 7 (Homo sapiens); assay: PROTAC activity at VHL/BRD7 in human HeLa cells assessed as remaining BRD7 protein level at 1 uM incubated for 4 hrs by Western blot analysis relative to control; assay type: cell-based
[28] = Stability in human plasma at 10 uM measured upto 180 mins by UPLC-MS/MS analysis; assay type: ADME, cell-free; settings: 3 h
[29] = biological target: T1, von Hippel-Lindau disease tumor suppressor/Bromodomain-containing protein 9 (Homo sapiens); assay: PROTAC activity at VHL/BRD9 in human Ri-1 cells assessed as remaining BRD9 protein level at 100 nM incubated for 48 hrs by Western blot analysis relative to control; assay type: cell-based; in short: as §1
[30] = Stability in CD-1 mouse liver microsomes at 0.5 uM measured upto 30 mins in the presence of NADPH; assay type: ADME, Microsome; settings: 0.5 h
[31] = biological target: T2, von Hippel-Lindau disease tumor suppressor/Bromodomain-containing protein 7 (Homo sapiens); assay: PROTAC activity at VHL/BRD7 in human Ri-1 cells assessed as remaining BRD7 protein level at 10 nM incubated for 48 hrs by Western blot analysis relative to control; assay type: cell-based; in short: as §1

T2 sequence (P40337 whole entry, looked up): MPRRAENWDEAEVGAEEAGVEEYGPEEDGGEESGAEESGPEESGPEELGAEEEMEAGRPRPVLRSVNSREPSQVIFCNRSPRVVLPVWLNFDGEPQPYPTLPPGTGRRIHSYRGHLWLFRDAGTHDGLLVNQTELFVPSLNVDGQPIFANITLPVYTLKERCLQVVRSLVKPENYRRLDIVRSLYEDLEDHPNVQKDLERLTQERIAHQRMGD
T2 sequence (Q9NPI1 whole entry, looked up): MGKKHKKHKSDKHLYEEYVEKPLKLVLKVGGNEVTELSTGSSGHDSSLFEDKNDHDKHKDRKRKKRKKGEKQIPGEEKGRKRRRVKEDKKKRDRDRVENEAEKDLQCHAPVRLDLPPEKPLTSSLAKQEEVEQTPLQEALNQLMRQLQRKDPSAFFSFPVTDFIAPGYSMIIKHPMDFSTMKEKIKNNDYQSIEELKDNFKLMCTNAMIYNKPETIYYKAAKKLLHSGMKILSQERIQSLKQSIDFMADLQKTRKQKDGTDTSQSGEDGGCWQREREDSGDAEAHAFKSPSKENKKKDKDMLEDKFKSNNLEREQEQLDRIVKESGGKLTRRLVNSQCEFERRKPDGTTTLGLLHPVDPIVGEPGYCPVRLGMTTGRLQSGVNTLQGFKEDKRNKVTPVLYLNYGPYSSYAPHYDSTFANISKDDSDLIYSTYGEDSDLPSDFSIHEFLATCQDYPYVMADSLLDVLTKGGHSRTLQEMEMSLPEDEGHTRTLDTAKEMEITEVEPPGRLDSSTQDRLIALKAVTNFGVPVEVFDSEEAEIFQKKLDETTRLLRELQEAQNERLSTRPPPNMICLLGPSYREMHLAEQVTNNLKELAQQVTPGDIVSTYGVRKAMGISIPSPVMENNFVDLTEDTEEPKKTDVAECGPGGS
T1 sequence (P40337 whole entry, looked up): as the sequence (P40337 whole entry, looked up) above
T1 sequence (Q9H8M2 whole entry, looked up): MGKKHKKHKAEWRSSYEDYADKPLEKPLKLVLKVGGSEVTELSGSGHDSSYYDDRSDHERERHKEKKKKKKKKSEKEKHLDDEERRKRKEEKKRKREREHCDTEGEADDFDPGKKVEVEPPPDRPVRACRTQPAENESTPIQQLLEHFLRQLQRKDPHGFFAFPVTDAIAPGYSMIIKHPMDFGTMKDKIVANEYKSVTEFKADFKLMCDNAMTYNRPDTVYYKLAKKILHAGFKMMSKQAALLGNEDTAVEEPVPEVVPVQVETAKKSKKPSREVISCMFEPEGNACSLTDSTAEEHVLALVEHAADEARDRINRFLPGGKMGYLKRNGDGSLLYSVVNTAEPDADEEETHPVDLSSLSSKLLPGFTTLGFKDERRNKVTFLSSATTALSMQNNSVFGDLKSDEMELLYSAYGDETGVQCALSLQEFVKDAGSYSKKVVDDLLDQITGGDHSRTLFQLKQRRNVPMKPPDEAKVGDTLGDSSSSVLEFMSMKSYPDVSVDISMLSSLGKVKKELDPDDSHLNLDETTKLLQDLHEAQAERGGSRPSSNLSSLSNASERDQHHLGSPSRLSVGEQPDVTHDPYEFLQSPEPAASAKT

Activity [1]: 35%
Activity [2]: 14%
Activity [3]: Active
Activity [4]: 80%
Stability [5]: Stable
Activity [6]: 70%
Activity [7]: 38%
Activity [8]: 17%
Activity [9]: inactive
Emax [10]: > 90%
Activity [11]: inactive
Activity [12]: 16%
Activity [13]: 40%
Activity [14]: 52%
Activity [15]: 2%
Activity [16]: 8%
Activity [17]: 52%
Activity [18]: 75%
Activity [19]: Active
Activity [20]: 2%
Activity [21]: 10%
Activity [22]: 109%
Activity [23]: 2%
Activity [24]: Active
Activity [25]: Active
solubility kinetic [26]: ≤ 100 µM
Activity [27]: 10%
Stability [28]: Stable
Activity [29]: 2%
Stability [30]: Stable
Activity [31]: 12%
SMILES: COc1cc(-c2cn(C)c(=O)c3cnccc23)cc(OC)c1CN1CCN(CCCCCOc2cc(-c3scnc3C)ccc2CNC(=O)[C@@H]2C[C@@H](O)CN2C(=O)[C@@H](NC(=O)C2(F)CC2)C(C)(C)C)CC1
IC50 (EOL1): 3.39 nM
IC50 (A204): 39.8 nM
